From publication PMC6246805 (SLAS discovery : advancing life sciences R & D, 2018)
Structures can show the parent of a compound that is named as a salt.

Columns and labels:
[1] = molecular target: T1, aerobactin synthetase IucA (Klebsiella pneumoniae, UniProt A0A1A9TA96); type: biochemical, hypervirulent K. pneumoniae hvKP1; details: for inhibition of IucA in pilot screen and follow-up: pilot screen of 4,400 bioactives, enzyme-initiated protocol; for effect of increasing IucA concentration on apparent potency: 20, 200, or 2,000 nM IucA; for effect of increasing IucA concentration on apparent potency / effect of 1 h pre-incubation with IucA on apparent potency: MG assay; for effect of 1 h pre-incubation with IucA on apparent potency: compared to reactions without pre-incubation
[2] = test system: RecA; details: cited from earlier work
[3] = test system: human RAD51 recombinase; details: cited from earlier work
[4] = test system: bacterial IspE kinase; details: cited from earlier work
[5] = molecular target: T1, aerobactin synthetase IucA; assay: Orthogonal luminescence; type: biochemical, hypervirulent K. pneumoniae hvKP1; details: 30 min pre-incubation, substrate-initiated
[6] = ref PubChem database; cited from earlier work
[7] = test system: IucA; details: read-out: KM for IucA; cited from earlier work
[8] = test system: IucA; assay: Fluorescence-based thermal shift assay; type: binding, hypervirulent K. pneumoniae hvKP1; details: substrates ATP (1.5 mM) and citrate (1.5 mM)
Procedure, shortened: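 Purified IucA (10 μg per sample) with 5× SYPRO Orange, in the more concentrated buffer used for substrate runs: 50 mM HEPES, 150 mM NaCl, 0.2 mM TCEP, pH 7.5. ATP and citrate were each at 1.5 mM. Samples were heated from 25 to 99 °C over 45 min in a real-time PCR instrument, reading fluorescence (ex 545/em 568 nm) every 0.5 °C. TM was taken as the maximum of the first derivative of the melt curve.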

Question: For `C[CH2][Hg][S]c1ccccc1C(=O)[O-].[Na+]` [thiomersal, reference compound], which “inhibition of IucA in pilot screen and follow-up” value (from here on “inhibition of IucA”) [1] is on record?
Answer: identified in the initial screen

Question: With `O=c1c2ccccc2nc(/C=C/c2cccnc2)n1Cc1ccccc1` [CB06] as the molecule, how does the “inhibition of E. coli RecA” value [2] read?
Answer: did not inhibit

Question: What about the “effect of increasing IucA concentration on apparent potency” value [1] of the same molecule?
Answer: apparent potency was reduced

Question: And the “effect of 1 h pre-incubation with IucA on apparent potency” value [1]?
Answer: increased apparent potency

Question: What about the “inhibition of human RAD51 recombinase” value [3] of the same molecule?
Answer: inhibitor

Question: Which “inhibition of IspE kinase” value [4] does the source give for `COc1ccc(-n2c(-c3cccnc3)nc3ccccc3c2=O)cc1` [CB04] here?
Answer: potent inhibitors

Question: With `O=c1c2ccccc2nc(-c2cccnc2)n1-c1ccc(Br)cc1` [CB05] as the molecule, how does the “inhibition of IspE kinase” value [4] read?
Answer: potent inhibitors

Question: Which results are given for `CC1=NN(c2nc(-c3ccc(Cl)cc3)cs2)C(=O)/C1=C\c1ccc2c(c1)OCO2` [CB02]?
Answer: dose-dependent activity, secondary luminescence assay [5]: most potent dose-dependent activity; effect of increasing IucA concentration on apparent potency [1]: apparent potency was reduced; effect of 1 h pre-incubation with IucA on apparent potency [1]: increased apparent potency; dose-dependent activity, primary substrate-initiated MG assay ([1]; purchased compounds, substrate-initiated protocol): highest potency; reported active in unique PubChem bioassays [6]: 2 out of 8

Question: With `O=c1c2ccccc2[se]n1-c1ccccc1` [Ebselen, reference compound] as the molecule, how does the “inhibition of IucA” value [1] read?
Answer: identified as an inhibitor

Question: For `O=C(O)c1cc[c]([Hg][Cl])cc1` [4-chloromercuribenzoic acid, reference compound], which “inhibition of IucA” value [1] is on record?
Answer: identified in the initial screen

Question: Which Km [7] does the source give for `O=C(O)CC(O)(CC(=O)O)C(=O)O` [citrate, sodium citrate tribasic dihydrate] here?
Answer: 180 ± 30 µM

Question: Which “inhibition of IucA” value [1] does the source give for `O=C([O-])c1ccccc1-c1c2cc(Br)c(=O)cc-2oc2[c]([Hg+])c([O-])c(Br)cc12.[Na+].[Na+].[OH-]` [Merbromin, reference compound] here?
Answer: identified in the initial screen

Question: For `CC(=O)[O][Hg][c]1ccccc1` [phenylmercuric acetate, reference compound], which “inhibition of IucA” value [1] is on record?
Answer: identified in the initial screen

Question: With `Nc1ncnc2c1ncn2[C@@H]1O[C@H](COP(=O)(O)OP(=O)([O-])OP(=O)([O-])O)[C@@H](O)[C@H]1O.[Na+].[Na+]` [ATP, adenosine triphosphate disodium salt hydrate] as the molecule, how does the Km [7] read?
Answer: 130 ± 30 µM

Question: What about the “shift in the melting temperature (TM) of IucA” value [8] of the same molecule?
Answer: +2–5 °C
